High-throughput results: PubChem, Broad Institute
CFTR F508del cor: CFTR F508del correction in bronchial cells; CFBE cells, YFP halide quenching; stimulated with forskolin plus potentiator P3; % fluorescence drop versus neutral controls; activity (quench increase), % at 7.58 µM; 350,000 tested, 0.36% active;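 active means mean added fluorescence quench of at least 8% versus neutral control, with both replicates also reaching 8%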;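 further: cells transiently co-express mutant CFTR-F508del with the halide-sensitive YFP; corrector assay measuring rescue of mutant channel to the surface after 24 h compound exposure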
miR122 inh: inhibitors of miR-122 in Huh7 cells; Huh7 miR-122 Renilla luciferase sensor, 48 h; neutral wells = 0, positive control = 100; 340,000 tested, 0.3% active; activation (reporter increase), % at 12.5 µM;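 active means mean replicate activation score at least 90 and every replicate individually at or above 90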;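 further: higher luciferase means less miR-122 activity so hits act as miR-122 inhibitors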
Cneo AK release: Cryptococcus neoformans lysis via adenylate kinase release. lysis activity, % at 15 µM. AID 651654. 360,000 tested, 0.2% active. C. neoformans lysis, adenylate kinase release luminescence, 4 h; normalised: neutral wells 0, clomiphene wells 100;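 active means mean lysis activity across replicates of at least 80%, whatever share of replicates individually reach that level; inactive means mean lysis activity below 80%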
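Material: C. neoformans cells | Amount: Yeast cell density of 5 × 10^6 cells/mL | Medium: Fresh YPD growth medium | Dosing: Single dose | Times: Static 4 h at 37 °C with compound, 1 h detection | Detection: AK luminescence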
GSIS activator: primary screen for activators of insulin secretion dependent on glucose, INS-1E cells, GLuc reporter luminescence. AID 743287. 370,000 tested, 0.61% active. activation, % at 16.6 µM. INS-1E GLuc reporter insulin secretion, 2-3 h;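 active means lowest replicate activation of at least 40%, so every replicate reaches that level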
Ecoli rRNA inh: selective bacterial rRNA inhibition in E. coli; GFP signal change (wild-type ribosome), % (no concentration beside the values); AID 720706; 350,000 tested, 1.6% active; E. coli WT GFP vs humanized-ribosome RFP mutants, fluorescence, 24 h; active compounds read low; DMSO median 0, no signal -100;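 active means significant combined selectivity score with lowered wild-type GFP, culture density cut under 30%, mutant RFP and density less affected; inactive means any of these conditions unmet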
HIV Env fusion: inhibitors of HIV Env-mediated cell fusion | HeLa-JRFL Env/CEM21 cell fusion, luciferase | inhibition, % at 12.3 µM | 360,000 tested, 1.1% active;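 active means mean replicate inhibition score of at least 50 and every replicate individually at or above 50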
Each line names hits and unclear results; the compound was inactive in the other large screens; [ ] = another dose, or the depositor's remark. Compounds with a hit are over-represented: about 3.1% of the library has one in this group of screens.

C[C@H](CO)N1C[C@H](C)[C@H](CN(C)Cc2ccccc2)OCCCC[C@H](C)Oc2ccc(NS(=O)(=O)c3cccs3)cc2C1=O	Cneo AK release 91
S=c1[nH]nc(-c2cc(-c3ccccc3)n[nH]2)n1/N=C/c1cccc(Cl)c1	Ecoli rRNA inh -17 (no result: miR122 inh, Cneo AK release, GSIS activator)
CN1C(=O)c2cc(NC(=O)Cc3ccccc3)ccc2OC[C@@H]2O[C@H](CC(=O)NC3CCC3)CC[C@@H]21	miR122 inh 125[16.7 µM] (no result: HIV Env fusion)
CC(C)c1ccc(S(=O)(=O)Nc2ccc(-n3cnnn3)cc2)cc1	miR122 inh 103
CC1CCCN(Cc2c(C(=O)N3CCc4ccccc4C3)nc3ccc(Cl)cn23)C1 (stereo not given)	Ecoli rRNA inh -25
C/C(=N\NC(=O)c1cccc(S(=O)(=O)Nc2cccc(Cl)c2)c1)c1cccs1	miR122 inh 148.4 (no result: CFTR F508del cor)
CCOC(=O)Nc1sc(C)nc1-c1ccccc1	none (no result: miR122 inh, HIV Env fusion)
CCOc1ccccc1C1C2=C(COC2=O)Nc2cc3c(cc21)OCO3 (stereo not given)	Ecoli rRNA inh -24 (no result: miR122 inh, Cneo AK release)
C#CCn1c(=O)c2c(ncn2C)n(C)c1=O	HIV Env fusion 72 (no result: GSIS activator)
O=C(C[C@@H]1CC[C@@H](NC(=O)CN2CCOCC2)[C@@H](CO)O1)NC1CCCCC1	none (no result: miR122 inh)
O=C(NCCN1CCCCC1)[C@@H]1[C@@H](CO)[C@@H]2Cn3c(cccc3=O)[C@H]1N2C(=O)C1CC1	none (no result: HIV Env fusion)
CN1C(=O)c2cc(NC(=O)NC3CCCC3)ccc2OC[C@@H]2O[C@H](CC(=O)NC3CCC3)CC[C@@H]21	HIV Env fusion 71[16.7 µM] (no result: Cneo AK release)
COc1cccc2c(=O)c(C(=O)NCc3cccs3)c[nH]c12	none (no result: CFTR F508del cor, Ecoli rRNA inh)
CCCCc1ccc(NC(=S)NCCc2ccc(F)cc2)cc1	GSIS activator 46
COc1ccc2c3c([nH]c2c1)[C@@H](CO)N(C(=O)CC1CC1)CC31CCN(Cc2cncnc2)CC1	none (no result: CFTR F508del cor, miR122 inh, Cneo AK release, HIV Env fusion)
CCn1c(-c2ccc(Cl)cc2)n[nH]c1=S	HIV Env fusion 61 (no result: CFTR F508del cor, GSIS activator, Ecoli rRNA inh)
COc1cc(NS(=O)(=O)c2csc(C(N)=O)c2)cc(OC)c1	miR122 inh 99 (no result: CFTR F508del cor)
CCc1ccc([C@H]2[C@@H]3C(=O)C[C@@H]4C(=O)N(Cc5ccccc5)C(=O)[C@@H]4[C@@H]3CN2S(=O)(=O)c2ccc(C)cc2)cc1	HIV Env fusion 71.4
CN(C)C(=O)[C@@H]1[C@@H](CO)[C@@H]2Cn3c(ccc(-c4cccnc4)c3=O)[C@H]1N2C(=O)NC1CCCC1	none (no result: HIV Env fusion)
CCC(C)(C)n1nnnc1C(c1ccc(C)cc1)N(Cc1ccco1)Cc1cccs1 (stereo not given)	HIV Env fusion 135 (no result: CFTR F508del cor, GSIS activator, Ecoli rRNA inh)
C[C@@H]1CN([C@H](C)CO)C(=O)Cc2cc(NS(=O)(=O)c3ccccc3)ccc2O[C@H]1CN(C)S(=O)(=O)c1cn(C)cn1	none
CCNC(=O)[C@@H]1[C@@H](CO)[C@@H]2Cn3c(ccc(-c4cccc(OC)c4)c3=O)[C@@H]2N1C(=O)NC(C)C	none (no result: HIV Env fusion)
O=C(Nc1ccccc1)N1CCCCN2[C@H](CO)[C@@H](c3ccc(C#CC4CC4)cc3)[C@@H]2C1	Cneo AK release 100 (no result: HIV Env fusion)
O=S(=O)(c1ccc(F)c(F)c1)N1CCCc2ccccc21	none
Cc1cccc(COCC(CC(C)C)N2CCN(C(=O)c3ccc(C(F)(F)F)cc3)CCC2=O)c1 (stereo not given)	HIV Env fusion 83
CCCC(=O)N1CCC2(CC1)CN(C(=O)CN1CCOCC1)[C@H](CO)c1c2c2ccc(OC)cc2n1C	none (no result: miR122 inh, Cneo AK release, HIV Env fusion)
COc1ccccc1S(=O)(=O)Cc1ccc(C(=O)N2CCN(c3ccccc3)CC2)o1	none (no result: CFTR F508del cor, GSIS activator, Ecoli rRNA inh)
NC(c1csc(NC(=O)Nc2cccc(Cl)c2)n1)c1ccccc1Cl (stereo not given)	HIV Env fusion 76
CC(C)(C)NC(=O)C(c1ccccc1)N(Cc1cccs1)C(=O)c1csnn1 (stereo not given)	HIV Env fusion 72 (no result: CFTR F508del cor, GSIS activator, Ecoli rRNA inh)
Cc1ccc(S(=O)(=O)Nc2ccc3c(c2)C(=O)N([C@@H](C)CO)C[C@H](C)[C@H](CN(C)Cc2ccc(C(=O)O)cc2)OCCCC[C@H](C)O3)cc1	none
COc1cc(CNCCO)cc(Cl)c1OCc1ccc(Cl)cc1Cl	GSIS activator 42 (no result: Cneo AK release)
C[C@@H]1CN([C@@H](C)CO)S(=O)(=O)c2ccc(-c3cccnc3)cc2O[C@H]1CN(C)C(=O)C1CC1	none (no result: Cneo AK release)
CCOC(=O)c1ccc(N2CCCCC2)c(NS(=O)(=O)c2cccc(C(F)(F)F)c2)c1	HIV Env fusion 64
O=C(C[C@@H]1C[C@H]2c3cc(NC(=O)CC4CC4)ccc3O[C@H]2[C@H](CO)O1)NCC(F)(F)F	none
COc1ccc(OCC(=O)N2c3ccccc3CC2C)c([N+](=O)[O-])c1 (stereo not given)	Ecoli rRNA inh -24.4 (no result: GSIS activator, HIV Env fusion)
COc1ccccc1/C=C/C(=O)c1ccc(Cl)cc1	none (no result: CFTR F508del cor, Cneo AK release, Ecoli rRNA inh)
O=S(=O)(O)c1cccc(N=Nc2c(O)ccc3ccccc23)c1	Ecoli rRNA inh -33.2
COC(=O)c1ccccc1N=Nc1c(C)n[nH]c1C	none (no result: miR122 inh, Cneo AK release)
CCC(=O)N[C@@H]1C=C[C@@H](CC(=O)NCc2cc(F)cc(F)c2)O[C@@H]1CO	none (no result: miR122 inh)
COCC#Cc1ccc2c(c1)O[C@H](CN(C)Cc1ccc3c(c1)OCO3)[C@@H](C)CN([C@@H](C)CO)S2(=O)=O	miR122 inh 109[16.7 µM]
COc1cccc(/C=C/C(=O)N2CCN(c3ccccn3)CC2)c1	none (no result: miR122 inh)
NCC[C@@H]1CC[C@@H](NC(=O)C2CCCCC2)[C@H](CO)O1	none (no result: miR122 inh)
O=S(=O)(Nc1nc2ccccc2nc1NCC1CCCO1)c1cccc(Cl)c1 (stereo not given)	Ecoli rRNA inh -24
C#C[C@]1(O)CC[C@H]2[C@@H]3CCc4cc(OC5CCCC5)ccc4[C@H]3CC[C@@]21C	CFTR F508del cor 8.7
CCN(CC)C(=O)CC(c1ccc(N(C)C)cc1)c1c(OC)cc(OC)c2c(-c3ccccc3)cc(=O)oc12 (stereo not given)	miR122 inh 99 (no result: GSIS activator)
C[C@@H]1CN([C@H](C)CO)C(=O)c2cc(C#CC(C)(C)O)cnc2O[C@@H]1CN(C)Cc1cncnc1	Cneo AK release 84.9
CCCn1c(=O)c2ccccc2n2c(SCCOc3ccc(OC)cc3)nnc12	Ecoli rRNA inh -18 (no result: HIV Env fusion)
CC(C)(C)C(=O)Nc1cc(S(=O)(=O)Nc2ccc(Cl)cc2)ccc1O	miR122 inh 167 (no result: Cneo AK release)
COCC#Cc1ccc2c(c1)O[C@@H](CN(C)C(=O)C1CC1)[C@H](C)CN([C@H](C)CO)S2(=O)=O	none
CCCCn1nc(C(=O)NC2CCCCC2)c2ccccc2c1=O	none (no result: CFTR F508del cor, GSIS activator, Ecoli rRNA inh)
CCOc1ncnc2c1oc1nc(CC(C)C)c3c(c12)CC(C)(C)OC3	none (no result: HIV Env fusion)
CC(C)CC#Cc1ccc2c(c1)O[C@@H](CN(C)Cc1cccc(F)c1)[C@@H](C)CN([C@H](C)CO)S2(=O)=O	none
CC(C)Oc1cccc(C(=O)C2CCCN(C(=O)CCc3cnn(C)c3)C2)c1 (stereo not given)	GSIS activator 55 (no result: miR122 inh)
